Laboratory results as given in ChEMBL document CHEMBL2311431, “Synthesis and biological evaluation of some 5-arylidene-2-(1,3-thiazol-2-ylimino)-1,3-thiazolidin-4-ones as dual anti-inflammatory/antimicrobial agents” (Bioorg Med Chem, 2013).
≈ marks a conversion by molar mass, not a printed value. Calls of active or inactive are those of the source. The rule behind the calls is not given here.

Columns and labels:
Mus musculus [1] = assay: Acute toxicity in AKR mouse up to 0.5 mmol/kg, ip; assay type: organism-based; conditions: in vivo
Mus musculus [2] = assay: Antiinflammatory activity in AKR mouse assessed as inhibition of carrageenan-induced paw edema at 0.01 mmol/kg, ip measured after 3.5 hrs of carrageenan-challenge; assay type: functional
Outline: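 AKR mice of both sexes (pregnant females excluded), 6-10 per group, fasted during the experiment. Edema induced by intradermal 0.05 mL of 2% carrageenin into the right hind paw. Compound given at 0.01 mmol/kg ip, suspended in water with Tween-80, at the same time as carrageenin.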

[3] = target: T1, Prostaglandin G/H synthase 1 (Ovis aries) (UniProt P05979); assay: (§1) Inhibition of ovine COX1 assessed as inhibition of PGF2a production by enzyme immunoassay; parameters: concentration or dose not given beside the values; conditions: concentration not given here
T1 sequence (whole entry): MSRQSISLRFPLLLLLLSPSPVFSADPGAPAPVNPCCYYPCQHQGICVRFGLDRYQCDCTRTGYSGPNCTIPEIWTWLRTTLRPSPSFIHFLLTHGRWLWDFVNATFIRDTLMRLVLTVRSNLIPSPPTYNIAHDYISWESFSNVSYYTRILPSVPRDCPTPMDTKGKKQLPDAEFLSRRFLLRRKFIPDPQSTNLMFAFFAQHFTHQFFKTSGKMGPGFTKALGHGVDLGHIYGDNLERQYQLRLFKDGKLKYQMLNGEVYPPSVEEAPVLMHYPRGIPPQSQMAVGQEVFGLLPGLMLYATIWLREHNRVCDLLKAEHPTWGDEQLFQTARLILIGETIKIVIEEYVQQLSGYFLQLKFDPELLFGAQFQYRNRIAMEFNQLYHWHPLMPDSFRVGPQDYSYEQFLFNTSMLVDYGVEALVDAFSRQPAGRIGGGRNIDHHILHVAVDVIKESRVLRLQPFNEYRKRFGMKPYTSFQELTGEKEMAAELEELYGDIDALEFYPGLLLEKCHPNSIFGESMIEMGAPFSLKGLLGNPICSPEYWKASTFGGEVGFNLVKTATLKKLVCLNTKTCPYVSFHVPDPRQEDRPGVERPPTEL
Outline: (§2)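 Ovine COX-1 from a commercial screening kit, tested with 0.1 µM arachidonic acid, which is below the saturating level. COX-derived PGH2 is reduced by SnCl2 to PGF2a, quantified by enzyme immunoassay with a broad prostaglandin antibody. At least triplicate.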

[4] = target: T2, Prostaglandin G/H synthase 1 (Ovis aries, UniProt P05979); assay: as §1; outline: as §2
T2 sequence (P05979 whole entry): T1 sequence (whole entry)

Glycine max = assay: (§3) Inhibition of soybean lipoxygenase assessed as inhibition of sodium linolate conversion to 13-hydroperoxylinoleic acid after 4 mins by spectrophotometry
Aspergillus niger [5] = assay: Fungicidal activity against Aspergillus niger ATCC 6275 after 72 hrs by serial subcultivation method; assay type: functional; conditions: ATCC 6275, 72 h
Aspergillus niger [6] = assay: Antifungal activity against Aspergillus niger ATCC 6275 after 72 hrs by serial dilution technique; assay type: functional; conditions: ATCC 6275, 72 h
Outline: (§4)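 Serial dilution in malt broth; compounds from 1 mg/ml stocks in 5% DMSO; 72 h at 28 °C. MIC is the lowest concentration with no visible growth under a binocular microscope. Run in duplicate, repeated three times.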

Aspergillus fumigatus [7] = assay: Fungicidal activity against Aspergillus fumigatus after 72 hrs by serial subcultivation method; assay type: functional
Aspergillus flavus [8] = assay: Fungicidal activity against Aspergillus flavus ATCC 9643 after 72 hrs by serial subcultivation method; assay type: functional; conditions: ATCC 9643, 72 h
Trichoderma viride [9] = assay: Fungicidal activity against Trichoderma viride IAM 5061 after 72 hrs by serial subcultivation method; assay type: functional; conditions: IAM 5061, 72 h
Penicillium ochrochloron [10] = assay: Fungicidal activity against Penicillium ochrochloron ATCC 9112 after 72 hrs by serial subcultivation method; assay type: functional; conditions: ATCC 9112, 72 h
Aspergillus flavus [11] = assay: Antifungal activity against Aspergillus flavus ATCC 9643 after 72 hrs by serial dilution technique; assay type: functional; conditions: ATCC 9643, 72 h; outline: as §4
Talaromyces funiculosus [12] = assay: Fungicidal activity against Penicillium funiculosum ATCC 36839 after 72 hrs by serial subcultivation method; assay type: functional; conditions: ATCC 36839, 72 h
Aspergillus fumigatus [13] = assay: Antifungal activity against Aspergillus fumigatus after 72 hrs by serial dilution technique; assay type: functional; outline: as §4
Trichoderma viride [14] = assay: Antifungal activity against Trichoderma viride IAM 5061 after 72 hrs by serial dilution technique; assay type: functional; conditions: IAM 5061, 72 h; outline: as §4
Penicillium ochrochloron [15] = assay: Antifungal activity against Penicillium ochrochloron ATCC 9112 after 72 hrs by serial dilution technique; assay type: functional; conditions: ATCC 9112, 72 h; outline: as §4
Talaromyces funiculosus [16] = assay: Antifungal activity against Penicillium funiculosum ATCC 36839 after 72 hrs by serial dilution technique; assay type: functional; conditions: ATCC 36839, 72 h; outline: as §4
Escherichia coli [17] = assay: Bactericidal activity against Escherichia coli ATCC 35210 after 72 hrs by serial subcultivation method; assay type: functional; conditions: ATCC 35210, 72 h
Pseudomonas aeruginosa [18] = assay: Bactericidal activity against Pseudomonas aeruginosa ATCC 27853 after 72 hrs by serial subcultivation method; assay type: functional; conditions: ATCC 27853, 72 h
Listeria monocytogenes [19] = assay: Bactericidal activity against Listeria monocytogenes NCTC 7973 after 72 hrs by serial subcultivation method; assay type: functional; conditions: NCTC 7973, 72 h
Bacillus cereus [20] = assay: Bactericidal activity against Bacillus cereus clinical isolate after 72 hrs by serial subcultivation method; assay type: functional
Micrococcus flavus [21] = assay: Bactericidal activity against Micrococcus flavus ATCC 10240 after 72 hrs by serial subcultivation method; assay type: functional; conditions: ATCC 10240, 72 h
Staphylococcus aureus [22] = assay: Bactericidal activity against Staphylococcus aureus ATCC 6538 after 72 hrs by serial subcultivation method; assay type: functional; conditions: ATCC 6538, 72 h
Escherichia coli [23] = assay: Antibacterial activity against Escherichia coli ATCC 35210 after 24 hr by microdilution test; assay type: functional; conditions: ATCC 35210, 24 h
Outline: (§5)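 Broth microdilution in LB medium, about 1.0×10^4 cfu per well; compounds from 1 mg/ml stocks in 5% DMSO. Incubated 24 h. MIC is the lowest concentration with no visible growth under a binocular microscope. Run in duplicate, repeated three times.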

Listeria monocytogenes [24] = assay: Antibacterial activity against Listeria monocytogenes NCTC 7973 after 24 hr by microdilution test; assay type: functional; conditions: NCTC 7973, 24 h; outline: as §5
Pseudomonas aeruginosa [25] = assay: Antibacterial activity against Pseudomonas aeruginosa ATCC 27853 after 24 hr by microdilution test; assay type: functional; conditions: ATCC 27853, 24 h; outline: as §5
Micrococcus flavus [26] = assay: Antibacterial activity against Micrococcus flavus ATCC 10240 after 24 hr by microdilution test; assay type: functional; conditions: ATCC 10240, 24 h; outline: as §5
Bacillus cereus [27] = assay: Antibacterial activity against Bacillus cereus clinical isolate after 24 hr by microdilution test; assay type: functional; outline: as §5
Staphylococcus aureus [28] = assay: Antibacterial activity against Staphylococcus aureus ATCC 6538 after 24 hr by microdilution test; assay type: functional; conditions: ATCC 6538, 24 h; outline: as §5
[29] = as §3; parameters: species or system Glycine max; conditions: read-out: IC50

SMILES | Activity (Mus musculus [1]) | inhibition in vivo at 10 µmol/kg (Mus musculus [2]) | inhibition [3] | inhibition (Glycine max) | MFC (Aspergillus niger [5]) | MIC (Aspergillus niger [6]) | MFC (Aspergillus fumigatus [7]) | MFC (Aspergillus flavus [8]) | MFC (Trichoderma viride [9]) | MFC (Penicillium ochrochloron [10]) | MIC (Aspergillus flavus [11]) | MFC (Talaromyces funiculosus [12]) | MIC (Aspergillus fumigatus [13]) | MIC (Trichoderma viride [14]) | MIC (Penicillium ochrochloron [15]) | MIC (Talaromyces funiculosus [16]) | MBC (Escherichia coli [17]) | MBC (Pseudomonas aeruginosa [18]) | MBC (Listeria monocytogenes [19]) | MBC (Bacillus cereus [20]) | further results
O=C1N/C(=N\c2nccs2)S/C1=C\c1cc(Br)ccc1O | Non-toxic | 54.4% | 73% | inactive | 68 µM (≈ 26 µg/mL) | 34 µM (≈ 13 µg/mL) | 34 µM (≈ 13 µg/mL) | 68 µM (≈ 26 µg/mL) | 17 µM (≈ 6.5 µg/mL) | 34 µM (≈ 13 µg/mL) | 34 µM (≈ 13 µg/mL) | 34 µM (≈ 13 µg/mL) | 17 µM (≈ 6.5 µg/mL) | 8.5 µM (≈ 3.25 µg/mL) | 17 µM (≈ 6.5 µg/mL) | 17 µM (≈ 6.5 µg/mL) | 137 µM (≈ 52.4 µg/mL) | 34 µM (≈ 13 µg/mL) | 34 µM (≈ 13 µg/mL) | 34 µM (≈ 13 µg/mL) | IC50 [4]: 65 µM; MBC (Micrococcus flavus [21]): 68 µM (≈ 26 µg/mL); MBC (Staphylococcus aureus [22]): 68 µM (≈ 26 µg/mL); MIC (Escherichia coli [23]): 68 µM (≈ 26 µg/mL); MIC (Listeria monocytogenes [24]): 17 µM (≈ 6.5 µg/mL); MIC (Pseudomonas aeruginosa [25]): 17 µM (≈ 6.5 µg/mL); MIC (Micrococcus flavus [26]): 34 µM (≈ 13 µg/mL); MIC (Bacillus cereus [27]): 9 µM (≈ 3.44 µg/mL); MIC (Staphylococcus aureus [28]): 34 µM (≈ 13 µg/mL)
O=C1N/C(=N\c2nccs2)S/C1=C\c1ccc(F)cc1 | Non-toxic | 65.6% | 44% | 35% | 65.4 µM (≈ 20 µg/mL) | 32.7 µM (≈ 9.99 µg/mL) | 65.4 µM (≈ 20 µg/mL) | 81.9 µM (≈ 25 µg/mL) | 65.4 µM (≈ 20 µg/mL) | 65.4 µM (≈ 20 µg/mL) | 65.4 µM (≈ 20 µg/mL) | 65.4 µM (≈ 20 µg/mL) | 49.1 µM (≈ 15 µg/mL) | 32.7 µM (≈ 9.99 µg/mL) | 32.7 µM (≈ 9.99 µg/mL) | 32.7 µM (≈ 9.99 µg/mL) | 65.4 µM (≈ 20 µg/mL) | 65.4 µM (≈ 20 µg/mL) | 98.2 µM (≈ 30 µg/mL) | 32.7 µM (≈ 9.99 µg/mL) | IC50 [29]: > 150 µM; MBC (Micrococcus flavus [21]): 81.9 µM (≈ 25 µg/mL); MBC (Staphylococcus aureus [22]): 65.4 µM (≈ 20 µg/mL); MIC (Escherichia coli [23]): 32.7 µM (≈ 9.99 µg/mL); MIC (Listeria monocytogenes [24]): 81.9 µM (≈ 25 µg/mL); MIC (Pseudomonas aeruginosa [25]): 32.7 µM (≈ 9.99 µg/mL); MIC (Micrococcus flavus [26]): 65.4 µM (≈ 20 µg/mL); MIC (Bacillus cereus [27]): 24.6 µM (≈ 7.51 µg/mL); MIC (Staphylococcus aureus [28]): 32.7 µM (≈ 9.99 µg/mL)
O=C1N/C(=N\c2nccs2)S/C1=C\c1ccc(Cl)cc1Cl | Non-toxic | 9.9% | 98% | 54% | 56.2 µM (≈ 20 µg/mL) | 42.1 µM (≈ 15 µg/mL) | 56.2 µM (≈ 20 µg/mL) | 56.2 µM (≈ 20 µg/mL) | 42.1 µM (≈ 15 µg/mL) | 56.2 µM (≈ 20 µg/mL) | 42.1 µM (≈ 15 µg/mL) | 56.2 µM (≈ 20 µg/mL) | 42.1 µM (≈ 15 µg/mL) | 28.1 µM (≈ 10 µg/mL) | 42.1 µM (≈ 15 µg/mL) | 28.1 µM (≈ 10 µg/mL) | 56.2 µM (≈ 20 µg/mL) | 70.2 µM (≈ 25 µg/mL) | 84.2 µM (≈ 30 µg/mL) | 56.2 µM (≈ 20 µg/mL) | IC50 [4]: 32 µM; IC50 [29]: 122 µM; MBC (Micrococcus flavus [21]): 98.2 µM (≈ 35 µg/mL); MBC (Staphylococcus aureus [22]): 70.2 µM (≈ 25 µg/mL); MIC (Escherichia coli [23]): 21.1 µM (≈ 7.52 µg/mL); MIC (Listeria monocytogenes [24]): 70.2 µM (≈ 25 µg/mL); MIC (Pseudomonas aeruginosa [25]): 28.1 µM (≈ 10 µg/mL); MIC (Micrococcus flavus [26]): 84.2 µM (≈ 30 µg/mL); MIC (Bacillus cereus [27]): 28.1 µM (≈ 10 µg/mL); MIC (Staphylococcus aureus [28]): 56.2 µM (≈ 20 µg/mL)
O=C1N/C(=N\c2nccs2)S/C1=C\c1cccc(Cl)c1Cl | Non-toxic | 45% | 100% | 41% | 56.2 µM (≈ 20 µg/mL) | 42.1 µM (≈ 15 µg/mL) | 70.2 µM (≈ 25 µg/mL) | 56.2 µM (≈ 20 µg/mL) | 56.2 µM (≈ 20 µg/mL) | 56.2 µM (≈ 20 µg/mL) | 42.1 µM (≈ 15 µg/mL) | 56.2 µM (≈ 20 µg/mL) | 56.2 µM (≈ 20 µg/mL) | 28.1 µM (≈ 10 µg/mL) | 42.1 µM (≈ 15 µg/mL) | 28.1 µM (≈ 10 µg/mL) | 70.2 µM (≈ 25 µg/mL) | 56.2 µM (≈ 20 µg/mL) | 84.2 µM (≈ 30 µg/mL) | 70.2 µM (≈ 25 µg/mL) | IC50 [4]: 10 µM; IC50 [29]: 143 µM; MBC (Micrococcus flavus [21]): 84.2 µM (≈ 30 µg/mL); MBC (Staphylococcus aureus [22]): 84.2 µM (≈ 30 µg/mL); MIC (Escherichia coli [23]): 56.2 µM (≈ 20 µg/mL); MIC (Listeria monocytogenes [24]): 70.2 µM (≈ 25 µg/mL); MIC (Pseudomonas aeruginosa [25]): 28.1 µM (≈ 10 µg/mL); MIC (Micrococcus flavus [26]): 56.2 µM (≈ 20 µg/mL); MIC (Bacillus cereus [27]): 56.2 µM (≈ 20 µg/mL); MIC (Staphylococcus aureus [28]): 70.2 µM (≈ 25 µg/mL)
